Source: PubChem BioAssay (several laboratories)
TAAR1 antagonist: human TAAR1 antagonism; 360,000 compounds, 1.5% hits; AID 624466; Q96RJ0; CHO RD-HGA16 TAAR1, Fluo-8 calcium fluorescence, antagonist; inhibition, % at 3 µM;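 active = inhibition above a per-plate cutoff, the mean inhibition of test compounds on that plate plus 3 SD, cut at about 49% in these data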;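 note: 0% = DMSO plus EC80 beta-PEA response and 100% = DMSO alone without agonist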
Target sequence (Q96RJ0 whole entry, looked up): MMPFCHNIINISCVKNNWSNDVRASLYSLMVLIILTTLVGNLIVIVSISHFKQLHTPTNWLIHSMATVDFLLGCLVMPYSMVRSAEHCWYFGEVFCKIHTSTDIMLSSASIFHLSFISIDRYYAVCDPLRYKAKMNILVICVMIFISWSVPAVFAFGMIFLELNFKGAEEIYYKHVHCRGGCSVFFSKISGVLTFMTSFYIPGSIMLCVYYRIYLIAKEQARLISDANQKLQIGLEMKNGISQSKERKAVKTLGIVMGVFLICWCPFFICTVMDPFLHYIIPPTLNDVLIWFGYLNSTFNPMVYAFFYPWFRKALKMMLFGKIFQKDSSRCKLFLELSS
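Material: CHO RD-HGA16 cells bearing hTAAR1; compound dosing: one-point dosing, 3 µM nominal final; schedule: dye loading 75 min at 37 °C, then 30 min room temperature; measured by: calcium fluorescence with Fluo-8; control set: vehicle and agonist controls; replication: n of 1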
TRPN1 ag: zebrafish TRPN1 (NompC) channel agonism; 220,000 compounds, 0.18% hits; activation, % at 3 µM; AID 1424; HEK293 zebrafish TRPN1-YFP, Fluo-8 calcium fluorescence; 100% = response to 87 µM carbachol;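 active = activation above its plate's cutoff, the mean activation of test wells on that plate plus 3 SD, cut at about 19% in these data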;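 note: 0% = DMSO alone and 100% = 87 µM carbachol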
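Control set: carbachol 87 µM as high control, DMSO as low control; system: HEK293 stable line with zebrafish TRPN1-YFP; read-out: % activation versus carbachol response; detection: intracellular calcium fluorescence with Fluo-8; doses: single test compound dose, 3 µM nominal, 0.3% DMSO; schedule: dye 1 h 37 °C plus 30 min RT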
GPR7 antag: human neuropeptides B/W receptor 1 antagonism; P48145; GPR7-expressing cells, fluorescence antagonist assay; inhibition, % at 4.4 µM; 290,000 compounds, 1.1% hits; AID 1861; in the data active = inhibition above about 16%, passing the limit was not always enough;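 note: cells stimulated with the agonist NPW; 0% = agonist with vehicle and 100% = vehicle without agonist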
Target sequence (P48145 whole entry, looked up): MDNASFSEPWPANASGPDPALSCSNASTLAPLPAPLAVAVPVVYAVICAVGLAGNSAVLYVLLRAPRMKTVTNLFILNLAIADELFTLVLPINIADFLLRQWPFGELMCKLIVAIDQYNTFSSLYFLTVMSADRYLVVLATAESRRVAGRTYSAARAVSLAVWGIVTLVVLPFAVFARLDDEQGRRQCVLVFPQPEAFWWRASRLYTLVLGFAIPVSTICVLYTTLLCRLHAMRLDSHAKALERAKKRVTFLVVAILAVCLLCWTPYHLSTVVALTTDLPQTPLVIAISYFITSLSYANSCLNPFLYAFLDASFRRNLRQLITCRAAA
LANA-H2A inh: blocks KSHV LANA binding to histone H2A/H2B | inhibition, % (no concentration beside the values) | cell-free LANA-H2A/H2B peptide, fluorescence polarization | 320,000 compounds, 0.6% hits | AID 2629 | Q9QR71; in the data active = inhibition mostly above about 10%, no sharp cut-off; inactive = mostly below about 6.7%
TRPML3 ag: activates the human TRPML3 channel. 220,000 compounds, 0.29% hits. HEK293 TRPML3-YFP, Fluo-8 calcium fluorescence; 100% = the carbachol control signal. activation, % at 3 µM. AID 1448. Q8TDD5;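 active = activation above its plate's cutoff, the mean activation of the plate's test wells plus 3 SD, cut at about 12% in these data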;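 note: 0% = DMSO only wells and 100% = carbachol wells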
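system = HEK293 cells stably carrying human TRPML3-YFP | doses = one concentration, 3 µM nominal, 0.3% DMSO | timing = dye loading 1 h 37 °C then 30 min ambient, 125 s read | detection = Fluo-8 calcium dye fluorescence, ex 470-495, em 515-575 nm | benchmarks = high control carbachol 87 µM, low control DMSO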
TAAR1 ag: human TAAR1 agonism; CHO RD-HGA16 TAAR1, Fluo-8 calcium fluorescence; vehicle wells 0%, saturating PEA agonist 100%; activation, % at 3 µM; 360,000 compounds, 0.99% hits; AID 624467;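 active = activation above the mean activation of all test compounds in the run plus 3 SD, cut at about 38% in these data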
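Assay system – CHO-derived RD-HGA16 cells with stable Gα16 and human TAAR1 · Compound dosing – one-point dosing at 3 µM (nominal) · Incubation – 17-24 h seeding, 75 min 37 °C dye, 30 min RT · Measured by – kinetic Fluo-8 calcium fluorescence · Control set – DMSO vehicle as 0%, PEA at EC100 as 100% · Repeats – single well for each compound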
TRPN1 ag 2: counter-screen for TRPML3 agonists: agonists of zebrafish TRPN1 channel | shares compounds with TRPML3 ag | HEK293 zebrafish TRPN1-YFP, Fluo-8 calcium fluorescence; scaled: carbachol wells 100%, DMSO wells 0% | activation, % at 3 µM | 310 compounds, 10% hits | AID 1525;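 active = mean activation over replicates above a set limit taken from the earlier TRPN1 channel primary screen, cut at about 19% in these data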;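 note: 100% = carbachol and 0% = 0.3% DMSO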
TRPML3 confirm: confirmation of human TRPML3 channel agonists | activation, % at 3 µM | 310 compounds, 80% hits | shares compounds with TRPML3 ag | HEK293 TRPML3-YFP, Fluo-8 calcium fluorescence; 100% set by carbachol, 0% by DMSO | AID 1526;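 active = activation above a set limit derived from the earlier primary screen, cut at about 12% in these data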
GPR7 antag cf: human GPR7 antagonism, confirmation assay; shares compounds with GPR7 antag; GPR7-expressing cells, calcium fluorescence antagonist mode; inhibition, % at 4.4 µM; 2,400 compounds, 52% hits; AID 1952; in the data active = inhibition above about 24%;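 note: stimulated with the GPR7 agonist NPW; 0% = agonist plus vehicle and 100% = vehicle alone without agonist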
MCHR1 antagonist: counter-screen for GPR7 antagonists: antagonists of human MCHR1; shares compounds with GPR7 antag; MCHR1-expressing cells, fluorescence antagonist assay; inhibition, % at 4.4 µM; 2,400 compounds, 62% hits; AID 2148; in the data active = inhibition above about 22%;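 note: 0% = vehicle with agonist and 100% = vehicle without agonist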
Starred values were filed as active, the others as inactive; . = not tested or not shown. Hits are enriched below; roughly 3.4% of the tested compounds scored in any of these assays.

SMILES	TAAR1 antagonist	TRPN1 ag	GPR7 antag	LANA-H2A inh	TRPML3 ag	TAAR1 ag	TRPN1 ag 2	TRPML3 confirm	others
COc1ccc(S(=O)(=O)Nc2ccc(C)cc2)cc1N(C)S(=O)(=O)c1ccc(Cl)cc1	-9	1	-5	-3	61*	10	-1	32*
CC1CCCN(CCOCCOc2ccc(Br)cc2Cl)C1 (stereo not given)	-13	-3	14	-4	1	10	.	.
CCCOc1cc(C)c(Cl)cc1S(=O)(=O)N(CC)CC	-10	-2	-5	3	26*	10	-2	97*
CCOC(=O)N1CCN(C(=O)CNC(=O)c2nn(-c3ccc(OC)c(OC)c3)c(=O)c3ccccc23)CC1	34	.	-12	5	.	10	.	.
N#C/C(=N/Nc1ccccc1[N+](=O)[O-])C(N)=S	-6	13	-3	-6	12*	13	20*	8
O=C(NCc1ccccc1)C(=O)NCC1OCCCN1S(=O)(=O)c1cccs1 (stereo not given)	-24	.	9	10	.	6	.	.
Cc1c(CNCCCc2ccccc2)c(C(=O)O)c(C)n1Cc1ccccc1	-5	0	-1	8	0	11	.	.
COc1ccc2c(c1)C(C)CC(C)(C)N2C(=O)CSc1nc2ccccc2s1 (stereo not given)	15	0	22*	-1	18*	3	-1	33*	GPR7 antag cf=26*;MCHR1 antagonist=54*
On1onc2c3cc(-c4ccccc4)nc3ccc21	17	1	30*	-2	12*	12	3	1	GPR7 antag cf=24;MCHR1 antagonist=67*
Cc1ccc(S(=O)(=O)N(C)c2ccc(OCC(=O)Nc3nnc(C4CC4)s3)cc2)cc1	-28	0	-3	.	44*	15	1	53*
CC1=Nc2ccccc2/C1=C\c1nc(-c2ccccc2)oc1O	28	0	-2	-2	2	7	.	.
COC(=O)[C@]1(Cc2ccccc2)NC=C(C(=O)c2ccccc2)[C@@H]1c1cccs1	-11	.	.	.	.	0	.	.
COc1cc(-c2cc(NC(C)=O)c3ncc(-c4ccc(C(C)=O)cc4)n3c2)cc(OC)c1OC	48	.	.	.	.	10	.	.
CSc1nc2ccccc2nc1N(C)S(=O)(=O)c1ccc(C)cc1	-19	-3	-16	-5	21*	3	0	26*
CCOc1cc(S(=O)(=O)N2CCCCCC2)ccc1F	4	-1	10	-3	15*	1	0	22*
COc1cc(CN2CCCN(C)CC2)cc([N+](=O)[O-])c1O	0	.	-1	-2	.	-1	.	.
C[C@H](O)[C@@H]1C(=O)N2CCc3c([nH]c4cccc(-c5ccccc5)c34)[C@@H]2C[C@@H]1N(C)C(=O)c1ccccc1	-13	.	.	.	.	1	.	.
CN(C)Cc1csc(NC(=O)Nc2ccccc2C(C)(C)C)n1	4	.	.	.	.	1	.	.
Cc1onc(-c2ccccc2)c1C(=O)NNC(=O)c1ccccc1O	-6	.	.	-3	.	2	.	.
COc1c(S(=O)(=O)N2CCCC2)ccc(Cl)c1Cl	-2	0	-8	2	12*	5	0	8
COC(=O)C1=C(C)N(Cc2cccc(C(F)(F)F)c2)C(=NCc2ccc(C(F)(F)F)cc2)NC1c1ccccc1 (stereo not given)	19	.	.	.	.	10	.	.
CSc1cccc(NC(=O)C2CCN(S(=O)(=O)c3ccc(F)cc3)CC2)c1	43	1	11	-5	-1	18	.	.
O=C(c1ccc(Cl)c([N+](=O)[O-])c1)N1CCN(c2ccccn2)CC1	6	1	-9	0	1	1	.	.
Cc1ccc(C(C)C)cc1OCC(=O)Nc1ccc(N2CCCCC2)cc1	-1	.	.	-7	.	0	.	.
COc1ccc(C2C(C(C)=O)=C(C)N=c3s/c(=C\c4cc(C)n(C)c4C)c(=O)n32)c(OC)c1 (stereo not given)	30	16	-6	0	16*	41*	28*	18*
SMILES	TAAR1 antagonist	TRPN1 ag	GPR7 antag	LANA-H2A inh	TRPML3 ag	TAAR1 ag	TRPN1 ag 2	TRPML3 confirm	others
Cc1cccc(CC2CC(=O)N(C3CCCCC3)C2=O)c1 (stereo not given)	.	0	-1	1	13*	.	-1	66*
O=S(=O)(Nc1ccccc1N1CCCCC1)c1cccs1	-4	-2	-4	-3	14*	11	-2	33*
Cc1ccc(Cl)cc1NC(=O)OCCN(C)C(=O)Nc1cc(Cl)ccc1C	-14	.	.	.	.	6	.	.
COC(=O)[C@]12C[C@H](CC(=O)NCc3ccc(C)o3)C(=O)N(Cc3ccccc3)C1=C[C@H](C(C)C)O[C@@H]2C1CC1	-20	.	.	.	.	-1	.	.
CCOc1ccccc1N1CCN(S(=O)(=O)c2ccc(Cl)s2)CC1	4	-1	-3	0	38*	16	-2	27*
CCN(CC)CCCN(C(=O)c1cccc(C)c1)c1nc(-c2ccc(OC)cc2)cs1	-7	.	-8	4	.	7	.	.
CCN(CC)CCCN(C(=O)c1ccco1)c1nc(-c2ccc(Cl)cc2)cs1	1	.	24*	5	.	9	.	.	GPR7 antag cf=31*;MCHR1 antagonist=38*
COc1ccc(S(=O)(=O)N(CC(=O)N2CCOCC2)c2cc(Cl)ccc2OC)cc1OC	6	3	-4	.	45*	11	2	42*
CCOc1ccc(N(CC(=O)NC(C)(C)C)C(=O)CCC(=O)Nc2nccs2)cc1	-9	.	-4	-1	.	6	.	.
Cc1cc(N2CCOCC2)nc(NCc2ccccc2)n1	41	14	23*	-4	16*	49*	21*	15*	GPR7 antag cf=60*;MCHR1 antagonist=72*
COc1ccccc1CC(NC(C)=O)C(=O)NC1CCN(C(=O)Nc2ccccc2F)CC1 (stereo not given)	-6	.	2	-2	.	1	.	.
C=CC(=O)NC1CCCCN(C)C1=O (stereo not given)	-11	.	.	.	.	1	.	.
Cc1ccc(N/C(N)=N/c2nc(C)cc(C)n2)cc1	27	9	75*	.	15*	24	31*	20*	GPR7 antag cf=64*;MCHR1 antagonist=73*
